SMILES strings stand for the structures. The source made the active and inactive calls.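 The calls were made as follows, unless noted: active = viability at or under a set limit in both replicates, limit being median viability minus 3 SD (cut at about 48% in these data, passing the limit was not always enough); inconclusive = at or under the limit in just one replicate; inactive = at or above the limit in both replicates.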

Assay [1] addresses Pantothenate synthetase (Mycobacterium tuberculosis (strain ATCC 25618 / H37Rv)) (UniProt P9WIL5). Nature of the assay: Recombinant Mtb pantothenate synthetase (PanC) inhibitors, coupled enzyme, confirmatory (AID 375; call rule not given here;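 also: 0% = full reaction with vehicle and 100% = no enzyme background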). Conditions: coupled enzyme assay; at 10 µM, stronger effect = higher value.
A short description of assay [2]: reducers of endogenous Her2 protein level, primary screen, SKBR3 breast tumor cells, AlphaScreen, ATP viability (AID 461;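 active = Her2 level under about 52% in both replicate screens, with viability over 70% of control, limit read from the data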;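 as to Her2 level: lower value means less Her2 protein in the cells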;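 as to viability: percent of carrier control wells set as 100% viability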). Conditions: 18-24 h, measured here: SKBR3 viability, ATP luminescence, at 10 µM. Background: Bead proximity is the source of the signal in Alpha formats.
Assay [3] deals with Receptor tyrosine-protein kinase erbB-2 (Homo sapiens) (UniProt P04626). The assay is described as above. Conditions: 18-24 h, at 10 µM, stronger effect = lower value.
Assay [4] in a line: SK-BR-3 cell growth inhibitors, pilot screen, 24 h, human (AID 572;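 active = viability at or below 10% of carrier control in both of two separate runs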;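 also: compound exposure lasted between 18 and 24 h rather than exactly 24 h; 100% = carrier-treated control wells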). The following applies: SK-BR-3 viability, CellTiter-Glo luminescence, at 10 µM, stronger effect = lower value. (In general: Cellular ATP, detected with luciferase, serves as a proxy for viable cell number.)
The nature of assay [5]: HUVEC growth inhibition – cell-based, human, primary screen (AID 575;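 active = viability at or below 30% in both replicate assays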;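 also: 100% = median of untreated cell wells with 0.1% DMSO on each plate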). The following applies: HUVEC proliferation, CellTiter-Glo luminescence, 72 h; at 10 µM; stronger effect = lower value. The method in brief: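 Test system: primary human umbilical vein endothelial cells. Quantity: 1250 cells/well. Compound: single 10 µM dose, 0.1% DMSO, from 5x medium stock. Timing: 72 h treatment at 37 °C. Detection: ATP-based CellTiter-Glo luminescent read. Benchmarks: vehicle and MePR control wells. Format: 384-well plates coated with collagen.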

Assay [6] in a line: growth inhibitors of H69AR lung tumor, primary screen, human, duplicate replicates (AID 580).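 Also: 100% = mean luminescence of untreated wells and 0% = no signal.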 Conditions: H69AR lung tumor cells viability, ATP luminescence, 72 h; at 10 µM; stronger effect = lower value.
Assay [7] can be described thus: reversal of MRP1-mediated doxorubicin resistance, pilot screen, H69AR cells, doxorubicin co-treatment (AID 601;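 active = viability loss from added drug above about 55%, and viability with drug at most 40%, in both replicates, limit read from the data, passing the limit was not always enough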). The following applies: CellTiter-Glo, 72 h, at 10 µM; for differential viability (reversal): stronger effect = higher value.
Assay [8] is described as follows: 384-well plate pilot, post-Golgi transport modulator project, inhibition of yeast transport mutant growth (AID 636; in the data active = inhibition above about 31%). Conditions: absorbance 615 nm, about 18 h, stronger effect = higher value.
Assay [9] is described as follows: growth suppression of yeast trafficking mutant, preliminary HTS, modulators of trafficking downstream of Golgi apparatus project, 1536-format plate, OD 615 nm (AID 637; in the data active = inhibition above about 30%). The following applies: yeast transport mutant growth, absorbance 615 nm, 18 h; stronger effect = higher value.
[10] abbreviates: H69AR cells + 2 uM doxorubicin, measured here: viability with 2 uM doxorubicin, stronger effect = lower value.
Where [11] appears, read: H69AR cells, compound alone cytotoxicity.

Sequence of Receptor tyrosine-protein kinase erbB-2 (Homo sapiens) (P04626 whole entry, looked up): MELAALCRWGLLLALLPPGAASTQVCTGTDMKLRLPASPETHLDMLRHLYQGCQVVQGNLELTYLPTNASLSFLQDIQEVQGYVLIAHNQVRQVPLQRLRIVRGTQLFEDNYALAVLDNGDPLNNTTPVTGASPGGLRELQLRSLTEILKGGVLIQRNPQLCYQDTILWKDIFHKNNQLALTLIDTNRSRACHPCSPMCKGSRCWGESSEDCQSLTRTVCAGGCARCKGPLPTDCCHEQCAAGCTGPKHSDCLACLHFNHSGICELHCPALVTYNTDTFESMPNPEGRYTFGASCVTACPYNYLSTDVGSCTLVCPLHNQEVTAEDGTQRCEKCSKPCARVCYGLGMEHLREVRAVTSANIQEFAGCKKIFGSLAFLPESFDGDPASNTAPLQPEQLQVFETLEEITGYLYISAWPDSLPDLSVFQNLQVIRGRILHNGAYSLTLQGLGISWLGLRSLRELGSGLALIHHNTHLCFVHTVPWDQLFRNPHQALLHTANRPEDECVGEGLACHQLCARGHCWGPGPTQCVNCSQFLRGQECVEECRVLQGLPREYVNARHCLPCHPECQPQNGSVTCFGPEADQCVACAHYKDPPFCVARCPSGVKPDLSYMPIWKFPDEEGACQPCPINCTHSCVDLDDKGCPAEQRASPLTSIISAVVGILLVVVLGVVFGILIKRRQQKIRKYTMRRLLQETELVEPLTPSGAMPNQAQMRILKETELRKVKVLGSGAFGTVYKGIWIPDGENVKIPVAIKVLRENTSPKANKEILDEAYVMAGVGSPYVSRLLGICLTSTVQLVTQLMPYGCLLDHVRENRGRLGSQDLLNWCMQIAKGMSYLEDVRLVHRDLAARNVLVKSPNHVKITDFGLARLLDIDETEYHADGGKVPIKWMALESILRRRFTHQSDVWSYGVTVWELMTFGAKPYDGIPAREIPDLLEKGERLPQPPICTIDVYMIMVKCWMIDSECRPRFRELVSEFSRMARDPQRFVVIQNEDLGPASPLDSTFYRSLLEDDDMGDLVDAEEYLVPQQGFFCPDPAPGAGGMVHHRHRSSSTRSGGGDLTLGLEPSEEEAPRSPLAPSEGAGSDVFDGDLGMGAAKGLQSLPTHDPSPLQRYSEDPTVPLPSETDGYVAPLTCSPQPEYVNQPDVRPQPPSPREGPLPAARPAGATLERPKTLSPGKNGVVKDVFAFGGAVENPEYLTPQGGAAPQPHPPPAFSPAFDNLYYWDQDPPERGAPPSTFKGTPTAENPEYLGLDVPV
Sequence of Pantothenate synthetase (Mycobacterium tuberculosis (strain ATCC 25618 / H37Rv)) (P9WIL5 whole entry, looked up): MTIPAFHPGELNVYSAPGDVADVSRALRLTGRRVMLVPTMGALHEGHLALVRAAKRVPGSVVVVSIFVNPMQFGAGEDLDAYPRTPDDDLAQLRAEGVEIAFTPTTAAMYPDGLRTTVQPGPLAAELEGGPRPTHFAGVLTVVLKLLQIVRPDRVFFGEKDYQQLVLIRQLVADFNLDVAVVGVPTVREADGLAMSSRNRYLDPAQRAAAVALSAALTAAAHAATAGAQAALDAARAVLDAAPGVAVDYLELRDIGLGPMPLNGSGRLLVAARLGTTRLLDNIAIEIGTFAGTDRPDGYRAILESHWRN

In the case of `COc1ccc(C(=O)C(C)(C)NO)cc1`, the inhibition (usually the change of the read-out against control, counted positive when it falls) was 0% (inactive) in [1], -6.49% (inactive) in assay [8] and 0.48% (inactive) in assay [9]. Besides, the viability (as a rule, a read-out of living cells in per cent, often relative to untreated cells) was 108% in assay [2]; 108% (inactive) in [4]; 99.9% (inactive) in assay [5]; 86.5% (inactive) in assay [6]; 88.8% in [7] (setting [10]); 86.5% in [7] (setting [11]). Also, the Her2 level in [3] was 100% (inactive). Further, the differential viability (reversal) in assay [7] (H69AR cells + 2 uM doxorubicin) was -2.28% (inactive).

Turning to `Cc1ccc(O)c(CN2CCN(c3ccccc3)CC2)c1`, the inhibition in [1] is 13% (inactive); in assay [8], -8.38% (inactive); in assay [9], 1.33% (inactive). The viability in [2] is 94%; in assay [4] it was 94% (inactive); in assay [5], 101% (inactive); in [6], 85.5% (inactive); in [7] (setting [10]), 74%; in assay [7] (setting [11]) it was 85.5%. Besides, the Her2 level in assay [3] is 88.5% (inactive). In addition, the differential viability (reversal) in assay [7] (H69AR cells + 2 uM doxorubicin) is 11.5% (inactive).

On to `COC(=O)c1c(C)n(Cc2ccc3c(c2)OCO3)c2ccc(O)cc12`, for which the inhibition was 6% (inactive) in assay [1], -3.6% (inactive) in [8] and -1.94% (inactive) in [9]. Further, the viability in assay [2] is 116%; in assay [4], 116% (inactive); in assay [5] it was 54.5% (inactive); in assay [6], 105% (inactive); in assay [7] (setting [10]), 100%; in assay [7] (setting [11]), 105%. For the same compound, the Her2 level in assay [3] was 95% (inactive). In assay [7] (H69AR cells + 2 uM doxorubicin), the differential viability (reversal) is 5.33% (inactive).

For the compound `Cn1c(=O)cc(SCC(=O)N2CCC3(CC2)OCCO3)c2ccc(Cl)cc21`, the inhibition in assay [1] was 9% (inactive); in assay [8] it was -3.03% (inactive); in assay [9] it was 1.77% (inactive). Further, the viability in [2] is 116%; in assay [4], 116% (inactive); in assay [5], 87.6% (inactive); in assay [6] it was 79.1% (inactive); in [7] (setting [10]) it was 70.3%; in assay [7] (setting [11]), 79.1%. Also, the Her2 level in [3] is 94.5% (inactive). Also, the differential viability (reversal) in assay [7] (H69AR cells + 2 uM doxorubicin) is 8.79% (inactive).

Take `CC12CCCCC1=[N+]([O-])CN2O` (stereo not given): the inhibition in [1] is 5% (inactive); in assay [8] it was -1.33% (inactive); in [9], 8.71% (inactive). Further, the viability in assay [2] is 102%; in assay [4], 102% (inactive); in assay [5], 109% (inactive); in [6], 105% (inactive); in assay [7] (setting [10]), 89.4%; in assay [7] (setting [11]), 105%. Further, the Her2 level in assay [3] was 112% (inactive). For the same compound, the differential viability (reversal) in assay [7] (H69AR cells + 2 uM doxorubicin) was 15.9% (inactive).

The record behind these values is PubChem BioAssay.
